Tests used:
[1] = test system: MDA-MB-468; test: Cytotoxicity against human MDA-MB-468 cells assessed as cell growth at 10^-5 M after 48 hrs by SRB assay; format: functional; conditions: MDA-MB-468, 48 h, read-out: Activity
In short: (§1)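 NCI 60-cell-line primary one-dose screen across nine tumour subpanels. Compound added at a single concentration of 10^-5 M and cultures incubated 48 h. Endpoint was sulforhodamine B protein staining read spectrophotometrically, with growth expressed as percent of untreated control cells.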

[2] = test system: T47D; test: Cytotoxicity against human T47D cells assessed as cell growth at 10^-5 M after 48 hrs by SRB assay; format: functional; conditions: read-out: Activity
In short: (§2)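 NCI-60 one-dose screen across nine tumour subpanels. Each agent added once at 10^-5 M, cultures incubated 48 h. Endpoint is sulforhodamine B protein staining read spectrophotometrically. Output is percent growth of treated cells relative to untreated controls.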

[3] = test system: BT-549; test: Cytotoxicity against human BT549 cells assessed as cell growth at 10^-5 M after 48 hrs by SRB assay; format: functional; conditions: BT-549, 48 h, read-out: Activity; in short: as §1
[4] = test system: MDA-MB-231; test: Cytotoxicity against human MDA-MB-231 cells assessed as cell growth at 10^-5 M after 48 hrs by SRB assay; format: functional; conditions: MDA-MB-231, 48 h, read-out: Activity; in short: as §1
[5] = test system: PC-3; test: Cytotoxicity against human PC3 cells assessed as cell growth at 10^-5 M after 48 hrs by SRB assay; format: functional; conditions: PC-3, 48 h, read-out: Activity; in short: as §1
[6] = test system: UO-31; test: Cytotoxicity against human UO31 cells assessed as cell growth at 10^-5 M after 48 hrs by SRB assay; format: functional; conditions: UO-31, 48 h, read-out: Activity; in short: as §2
[7] = test system: ACHN; test: Cytotoxicity against human ACHN cells assessed as cell growth at 10^-5 M after 48 hrs by SRB assay; format: functional; conditions: read-out: Activity; in short: as §1
[8] = test system: A498; test: Cytotoxicity against human A498 cells assessed as cell growth at 10^-5 M after 48 hrs by SRB assay; format: functional; conditions: A498, 48 h, read-out: Activity; in short: as §1
[9] = test system: 786-0; test: Cytotoxicity against human 786-0 cells assessed as cell growth at 10^-5 M after 48 hrs by SRB assay; format: functional; conditions: 786-0, 48 h, read-out: Activity; in short: as §1
[10] = test system: OVCAR-8; test: Cytotoxicity against human OVCAR8 cells assessed as cell growth at 10^-5 M after 48 hrs by SRB assay; format: functional; conditions: OVCAR-8, 48 h, read-out: Activity; in short: as §1
[11] = test system: OVCAR-3; test: Cytotoxicity against human OVCAR3 cells assessed as cell growth at 10^-5 M after 48 hrs by SRB assay; format: functional; conditions: OVCAR-3, 48 h, read-out: Activity; in short: as §1
[12] = test system: UACC-62; test: Cytotoxicity against human UACC62 cells assessed as cell growth at 10^-5 M after 48 hrs by SRB assay; format: functional; conditions: UACC-62, 48 h, read-out: Activity; in short: as §2
[13] = test system: UACC-257; test: Cytotoxicity against human UACC257 cells assessed as cell growth at 10^-5 M after 48 hrs by SRB assay; format: functional; conditions: UACC-257, 48 h, read-out: Activity; in short: as §2
[14] = test system: SK-MEL-2; test: Cytotoxicity against human SK-MEL-2 cells assessed as cell growth at 10^-5 M after 48 hrs by SRB assay; format: functional; conditions: SK-MEL-2, 48 h, read-out: Activity; in short: as §1
[15] = test system: MDA-MB-435; test: Cytotoxicity against human MDA-MB-435 cells assessed as cell growth at 10^-5 M after 48 hrs by SRB assay; format: functional; conditions: MDA-MB-435, 48 h, read-out: Activity; in short: as §1
[16] = test system: M14; test: Cytotoxicity against human M14 cells assessed as cell growth at 10^-5 M after 48 hrs by SRB assay; format: functional; conditions: M14, 48 h, read-out: Activity; in short: as §1
[17] = test system: LOX IMVI; test: Cytotoxicity against human LOXIMVI cells assessed as cell growth at 10^-5 M after 48 hrs by SRB assay; format: functional; conditions: read-out: Activity; in short: as §1
[18] = test system: U-251; test: Cytotoxicity against human U251 cells assessed as cell growth at 10^-5 M after 48 hrs by SRB assay; format: functional; conditions: U-251, 48 h, read-out: Activity; in short: as §2
[19] = test system: SNB-19; test: Cytotoxicity against human SNB19 cells assessed as cell growth at 10^-5 M after 48 hrs by SRB assay; format: functional; conditions: SNB-19, 48 h, read-out: Activity; in short: as §2
[20] = test system: HCT-15; test: Cytotoxicity against human HCT15 cells assessed as cell growth at 10^-5 M after 48 hrs by SRB assay; format: functional; conditions: HCT-15, 48 h, read-out: Activity; in short: as §1
[21] = test system: NCI-H23; test: Cytotoxicity against human NCI-H23 cells assessed as cell growth at 10^-5 M after 48 hrs by SRB assay; format: functional; conditions: NCI-H23, 48 h, read-out: Activity; in short: as §1
[22] = test system: NCI-H226; test: Cytotoxicity against human NCI-H226 cells assessed as cell growth at 10^-5 M after 48 hrs by SRB assay; format: functional; conditions: NCI-H226, 48 h, read-out: Activity; in short: as §1
[23] = test system: HOP-92; test: Cytotoxicity against human HOP92 cells assessed as cell growth at 10^-5 M after 48 hrs by SRB assay; format: functional; conditions: HOP-92, 48 h, read-out: Activity; in short: as §1
[24] = test system: MOLT-4; test: Cytotoxicity against human MOLT4 cells assessed as cell growth at 10^-5 M after 48 hrs by SRB assay; format: functional; conditions: MOLT-4, 48 h, read-out: Activity; in short: as §1
[25] = test system: Rattus norvegicus; test: Antiinflammatory activity in albino rat assessed as inhibition of carrageenan-induced paw edema at 0.28 mmol/kg, po after 4 hrs relative to control; format: functional
In short: (§3)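 Adult male albino rats (120–140 g), four per group, fasted 24 h with water allowed. Test agent suspended in 0.5% w/v aqueous CMC and given orally at 0.28 mmol/kg; controls received CMC alone. After 30 min, 0.1 mL fresh 1% carrageenan in saline was injected subplantar into the right hind paw and saline into the left. Paw thickness was measured by Vernier caliper; % inhibition = [(VR−VL)control − (VR−VL)treated]/(VR−VL)control ×100. Mean ± SEM, one-way ANOVA.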

[26] = test system: Rattus norvegicus; test: Antiinflammatory activity in albino rat assessed as inhibition of carrageenan-induced paw edema at 0.28 mmol/kg, po after 1 hr relative to control; format: functional; in short: as §3
[27] = Induction of nitric oxide release in phosphate buffer at pH 7.4 at 0.1 mM after 6 hrs by Griess method in presence of 0.5 mM of N-acetylcysteine; format: physicochemical; conditions: pH 7.4, 6 h, 100 µM
In short: (§4)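 Compound in DMF diluted to final 10^-4 M in 1:1 50 mM phosphate buffer pH 7.4/MeOH with 5×10^-4 M N-acetylcysteine, 37 °C. Aliquot mixed with Griess reagent, 10 min at room temperature, A546 read. Nitrite quantified against sodium nitrite standards (10–80 nmol/mL); NO expressed as mol/mol. n = 4 reaction mixtures per compound.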

[28] = Induction of nitric oxide release in phosphate buffer at pH 7.4 at 0.1 mM after 5 hrs by Griess method in presence of 0.5 mM of N-acetylcysteine; format: physicochemical; conditions: pH 7.4, 5 h, 100 µM; in short: as §4
[29] = Induction of nitric oxide release in phosphate buffer at pH 7.4 at 0.1 mM after 4 hrs by Griess method in presence of 0.5 mM of N-acetylcysteine; format: physicochemical; conditions: pH 7.4, 4 h, 100 µM; in short: as §4
[30] = Induction of nitric oxide release in phosphate buffer at pH 7.4 at 0.1 mM after 2 hrs by Griess method in presence of 0.5 mM of N-acetylcysteine; format: physicochemical; conditions: pH 7.4, 2 h, 100 µM; in short: as §4

Compound | growth at 10 µM [1] [%] | growth at 10 µM [2] [%] | growth at 10 µM [3] [%] | growth at 10 µM [4] [%] | growth at 10 µM [5] [%] | growth at 10 µM [6] [%] | growth at 10 µM [7] [%] | growth at 10 µM [8] [%] | growth at 10 µM [9] [%] | growth at 10 µM [10] [%] | growth at 10 µM [11] [%] | growth at 10 µM [12] [%] | growth at 10 µM [13] [%] | growth at 10 µM [14] [%] | growth at 10 µM [15] [%] | growth at 10 µM [16] [%] | growth at 10 µM [17] [%] | growth at 10 µM [18] [%] | growth at 10 µM [19] [%] | growth at 10 µM [20] [%] | further results
CCn1c(SC/C(=N/O)c2ccccc2)nnc1-c1ccc(OC)c(OC)c1 | 111 | 99.6 | 134 | 104 | 101 | 85.4 | 103 | 92.3 | 115 | 104 | 106 | 95.5 | 104 | 105 | 116 | 126 | 93 | 101 | 99.9 | 105 | growth at 10 µM [21]: 102%; growth at 10 µM [22]: 97.6%; growth at 10 µM [23]: 107%; growth at 10 µM [24]: 87.4%; inhibition in vivo at 280 µmol/kg [25]: 82%; inhibition in vivo at 280 µmol/kg [26]: 61%; Activity [27]: 0.2 mol/mol; Activity [28]: 0.25 mol/mol; Activity [29]: 0.24 mol/mol; Activity [30]: 0.13 mol/mol
COc1ccc(-c2nnc(SC/C(=N/O)c3ccccc3)n2-c2ccccc2)cc1 | 96.5 | 86 | 90.5 | 117 | 86.4 | 87.1 | 107 | 73.8 | 93.3 | 102 | 111 | 94.3 | 98 | 106 | 102 | 106 | 101 | 98.6 | 97.3 | 95.1 | growth at 10 µM [21]: 106%; growth at 10 µM [22]: 103%; growth at 10 µM [23]: 101%; growth at 10 µM [24]: 70.3%; inhibition in vivo at 280 µmol/kg [25]: 80%; inhibition in vivo at 280 µmol/kg [26]: 58%; Activity [27]: 0.12 mol/mol; Activity [28]: 0.15 mol/mol; Activity [29]: 0.15 mol/mol; Activity [30]: 0.08 mol/mol
COc1ccc(-c2nnc(SC/C(=N/O)c3ccccc3)n2-c2ccccc2)cc1OC | 107 | 90.1 | 92.4 | 87.5 | 91.6 | 80.1 | 95.4 | 94.2 | 102 | 90.7 | 106 | 89.5 | 101 | 116 | 109 | 98.9 | 90.3 | 101 | 101 | 98.3 | growth at 10 µM [21]: 98%; growth at 10 µM [22]: 94.9%; growth at 10 µM [23]: 86.5%; growth at 10 µM [24]: 81.8%; inhibition in vivo at 280 µmol/kg [25]: 81%; inhibition in vivo at 280 µmol/kg [26]: 55%; Activity [27]: 0.17 mol/mol; Activity [28]: 0.23 mol/mol; Activity [29]: 0.19 mol/mol; Activity [30]: 0.17 mol/mol

Source: ChEMBL document CHEMBL2390929, “New nitric oxide donating 1,2,4-triazole/oxime hybrids: synthesis, investigation of anti-inflammatory, ulceroginic liability and antiproliferative activities” (Bioorg Med Chem, 2013)
